# From ChEMBL document CHEMBL4715799, “An N,N-Bis(benzimidazolylpicolinoyl)piperazine (BT-11): A Novel Lanthionine Synthetase C-Like 2-Based Therapeutic for Inflammatory Bowel Disease” (J Med Chem, 2016)
# The source made the active and inactive calls. No cut-off for these calls is given here.
# How the values were obtained:
# [1] = Tmax in rat plasma at 80 mg/kg, po by LC-MS/MS analysis; format: ADME, organism-based
# In short: (§1)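 Healthy rats given a single 80 mg/kg oral dose; plasma sampled over 0.5−48 h for pharmacokinetic parameters.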
# [2] = test system: Mus musculus; assay: Antiinflammatory activity in LANCL2-/- C57BL/6J mouse model of DSS-induced colitis assessed as reduction of TNF-alpha positive cells at 8 mg/kg, po administered as single dose via gavage measured 7 days post DSS challenge by immunostaining based flow cytometric analysis; format: functional, organism-based
# [3] = Cmax in rat at 500 mg/kg, po by LC-MS/MS analysis by LC-MS/MS analysis; format: ADME, organism-based; design: route oral, dose 500 mg/kg; conditions: in vivo
# [4] = Elimination rate constant in rat at 80 mg/kg, po; format: ADME, organism-based; conditions: in vivo; in short: as §1
# [5] = Tmax in rat at 500 mg/kg, po by LC-MS/MS analysis; format: ADME, organism-based; conditions: in vivo
# [6] = test system: Mus musculus; assay: Antiinflammatory activity in LANCL2-/- C57BL/6J mouse model of DSS-induced colitis assessed as reduction of MCP1 positive cells at 8 mg/kg, po […] via gavage measured 7 days post DSS challenge by immunostaining based flow cytometric analysis; format: functional, organism-based
# In short: (§2)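 DSS colitis in WT or LANCL2−/− mice; 8 mg/kg/d by daily gavage from day 0, analysed at day 7. Colonic cells (4−6 × 10^5) surface-stained 20 min with fluorochrome-conjugated antibodies, then fixed, permeabilized, Fc-blocked and stained intracellularly. Stored fixed at 4 °C in the dark. Flow cytometry with live-cell then single-cell gating.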
# [7] = test system: Mus musculus; assay: Antiinflammatory activity in C57BL/6J mouse model of DSS-induced colitis assessed as upregulation of IL-10 secretion at 8 mg/kg, po administered as […] via gavage measured 7 days post DSS challenge by immunostaining based flow cytometric analysis; format: functional, organism-based; in short: as §2
# [8] = test system: Mus musculus; assay: Antiinflammatory activity in LANCL2-/- C57BL/6J mouse model of DSS-induced colitis assessed as reduction in leukocyte infiltration of gut mucosa at 8 mg/kg, po administered […] via gavage measured 7 days post DSS challenge by H and E staining based histopathological analysis; format: functional, organism-based
# In short: (§3)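 Colitis induced in C57BL/6J or LANCL2−/− mice with DSS in drinking water. Compound given at 8 mg/kg/d by daily orogastric gavage from day 0 of the DSS challenge. Assessed at day 7 by disease activity index and by histopathology of colon: formalin-fixed, paraffin 5 μm sections, H&E, scored for leukocytic infiltration, epithelial erosion, mucosal thickening.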
# [9] = test system: Mus musculus; assay: Antiinflammatory activity in C57BL/6J mouse model of DSS-induced colitis assessed as upregulation of colonic LANCL2 mRNA expression at 8 mg/kg, po administered as single dose via gavage measured after 3 days by qRT-PCR analysis; format: functional, organism-based; conditions: time 3.0 day
# In short: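 DSS colitis mice given 8 mg/kg/d orally versus vehicle; colon sampled on day 3 after treatment. Colonic LANCL2 mRNA measured by SYBR green real-time qPCR from 1 μg total RNA, quantified against amplicon standard curves.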
# [10] = test system: Splenocyte; assay: Induction of intracellular cAMP production in LANCL2-/- C57BL/6J mouse splenocytes at 1.25 to 10 uM incubated for 20 hrs followed by redosing for 10 mins measured by EIA; format: functional, tissue-based; conditions: dose 1.25-10 µM, time 1210.0 min
# In short: (§4)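 Splenocytes from male WT or LANCL2−/− C57BL/6J mice over 8 weeks, stimulated on plates precoated with anti-CD28 (1 μg/mL) and anti-CD3 (5 μg/mL). Compound in cRPMI at 0, 1.25, 2.5, 5, 10 μM, four replicates, plus unstimulated controls. After 20 h, a second 10 min treatment at the same concentrations. Cells washed, lysed in 0.1 M HCl, intracellular cAMP read by direct EIA.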
# [11] = test system: Mus musculus; assay: Antiinflammatory activity in C57BL/6J mouse model of DSS-induced colitis assessed as reduction in colonic lesion at 8 mg/kg, po administered as single dose via gavage measured 7 days post DSS challenge; format: functional, organism-based
# [12] = test system: Mus musculus; assay: Antiinflammatory activity in C57BL/6J mouse model of DSS-induced colitis assessed as upregulation of colonic LANCL2 mRNA expression at 8 mg/kg, po administered as single dose via gavage measured 3 days post DSS challenge by qRT-PCR analysis
# [13] = test system: Mus musculus; assay: Antiinflammatory activity in LANCL2-/- C57BL/6J mouse model of DSS-induced colitis assessed as reduction of MHCII+ CD11c+ […] at 8 mg/kg, po […] via gavage measured 7 days post DSS challenge by immunostaining based flow cytometric analysis; format: functional, organism-based; in short: as §2
# [14] = test system: Mus musculus; assay: Antiinflammatory activity in C57BL/6J mouse model of DSS-induced colitis assessed as improvement in disease activity at 8 mg/kg, po administered as […] via gavage measured 7 days post DSS challenge; format: functional, organism-based; in short: as §3
# [15] = test system: Mus musculus; assay: Antiinflammatory activity in C57BL/6J mouse model of DSS-induced colitis assessed as reduction of MCP1 positive cells at 8 mg/kg, po administered as single dose via gavage measured 7 days post DSS challenge by immunostaining based flow cytometric analysis; format: functional, organism-based
# [16] = species on record: Mus musculus; assay: Antiinflammatory activity in C57BL/6J mouse model of DSS-induced colitis assessed as decrease in TNF-alpha gene expression at […] measured 7 days post DSS challenge by qRT-PCR analysis; format: functional, organism-based
# [17] = biological target: T1, LanC-like protein 2 (Mus musculus) (UniProt Q9JJK2); assay: Activation of wild-type LANCL2 in C57BL/6J mouse splenocytes assessed as increase in intracellular cAMP production incubated for 20 hrs followed by compound redosing for 10 mins measured by EIA; format: cell-based; conditions: Splenocyte, filed as activator, dose 1.25-10 µM, time 1210.0 min; in short: as §4
# T1 sequence (whole entry): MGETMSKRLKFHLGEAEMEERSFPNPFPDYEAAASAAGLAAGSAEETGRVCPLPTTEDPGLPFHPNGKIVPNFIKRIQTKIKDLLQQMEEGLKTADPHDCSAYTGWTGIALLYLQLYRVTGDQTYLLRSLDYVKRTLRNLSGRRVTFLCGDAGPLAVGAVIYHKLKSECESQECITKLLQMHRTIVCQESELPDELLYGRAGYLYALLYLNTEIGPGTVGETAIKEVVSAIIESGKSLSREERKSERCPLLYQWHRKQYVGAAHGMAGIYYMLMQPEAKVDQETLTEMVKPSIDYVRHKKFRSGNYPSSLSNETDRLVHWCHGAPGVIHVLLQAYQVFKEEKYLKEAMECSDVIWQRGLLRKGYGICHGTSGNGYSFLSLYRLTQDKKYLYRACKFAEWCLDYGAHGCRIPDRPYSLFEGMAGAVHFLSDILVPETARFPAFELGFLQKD
# [18] = test system: Mus musculus; assay: Antiinflammatory activity in C57BL/6J mouse model of DSS-induced colitis assessed as reduction of MHCII+ CD11c+ […] at 8 mg/kg, po administered as single dose via gavage measured 7 days post DSS challenge by immunostaining based flow cytometric analysis; format: functional, organism-based
# [19] = test system: Mus musculus; assay: Antiinflammatory activity in C57BL/6J mouse model of DSS-induced colitis assessed as increase in IL-10 gene expression at 8 mg/kg, po administered as single dose via gavage measured 7 days post DSS challenge by qRT-PCR analysis; format: functional, organism-based
# [20] = Half-life in rat at 80 mg/kg, po by LC-MS/MS analysis; conditions: in vivo
# [21] = Drug concentration in rat colon at 80 mg/kg, po by LC-MS/MS analysis; format: ADME, organism-based; conditions: in vivo
# [22] = test system: Mus musculus; assay: Antiinflammatory activity in C57BL/6J mouse model of DSS-induced colitis assessed as reduction of TNF-alpha positive cells at 8 mg/kg, po administered as single dose via gavage measured 7 days post DSS challenge by immunostaining based flow cytometric analysis; format: functional, organism-based
# [23] = Apparent volume of distribution in rat at 80 mg/kg, po by LC-MS/MS analysis; format: ADME, organism-based; conditions: in vivo; in short: as §1
# [24] = test system: Mus musculus; assay: Antiinflammatory activity in LANCL2-/- C57BL/6J mouse model of DSS-induced colitis assessed as upregulation of IL-10 secretion at 8 mg/kg, po administered as single dose via gavage measured 7 days post DSS challenge by immunostaining based flow cytometric analysis; format: functional, organism-based
# [25] = test system: Mus musculus; assay: Antiinflammatory activity in LANCL2-/- C57BL/6J mouse model of DSS-induced colitis at 8 mg/kg, po administered as single dose via gavage measured 7 days DSS challenge; format: functional, organism-based
# [26] = Cmax in rat plasma at 80 mg/kg, po measured at 1 hr by LC-MS/MS analysis; format: ADME, organism-based; design: route oral, dose 80 mg/kg, time 1 hrs; in short: as §1
smiles,measurement,setting,value
O=C(c1cccc(-c2nc3ccccc3[nH]2)n1)N1CCN(C(=O)c2cccc(-c3nc4ccccc4[nH]3)n2)CC1 [OMILANCOR],Tmax,[1],1 h
same,Activity,[2],inactive
same,Cmax,[3],17 ng/mL
same,Kel,[4],0.225 h⁻¹
same,Tmax,[5],4 h
same,Activity,[6],inactive
same,Activity,[7],Active
same,Activity,[8],inactive
same,Activity,[9],Active
same,Activity,[10],inactive
same,Activity,[11],Active
same,Activity,[12],Active
same,Activity,[13],inactive
same,Activity,[14],Active
same,Activity,[15],Active
same,Activity,[16],Active
same,Activity,[17],Dose-dependent effect
same,Activity,[18],Active
same,Activity,[19],Active
same,half-life,[20],3.1 h
same,Drug uptake,[21],Active
same,Activity,[22],Active
same,Vz,[23],3.38 L/kg
same,Activity,[24],inactive
same,Activity,[25],inactive
same,Cmax,[26],28 ng/mL
